Source: PubChem (several laboratories)
Shown are actives, neighbours in structure and some others; about 1.9% of the full set was active somewhere.
bCat nuc transl: modulators of beta-catenin nuclear translocation | HeLa beta-catenin nuclear translocation, immunofluorescence imaging | nuclear translocation activity, % at 5 µM | 190,000 tested, 0.3% active;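 active means nuclear translocation activity above 50% at 5 µM, with a well cell count of 50 or more; inconclusive means wells under 50 cells across six images, flagged as toxic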;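 further: per-cell ratio of nuclear to cytoplasmic median beta-catenin stain intensity; plate controls were DMSO negative control for no effect and GSK-3 inhibitor IX positive control for full effect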
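Test system: human HeLa cells, native beta-catenin. Compound dosing: 5 µM primary single dose, 0.1% DMSO, 0.02–20 µM confirmation series. Incubation: compound exposure 24 h at 37°C. Detection: beta-catenin immunostaining with DAPI counterstain, 20x imaging, 6 fields/well. Read-out basis: Nuclear/cytoplasmic beta-catenin signal ratio, % activation.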
Insulin prom up: MIN6 insulin promoter up-regulation | z-score at 5 µM | AID 1625 | 190,000 tested, 0.3% active | MIN6 insulin promoter-GFP reporter, high-content imaging; stronger effect = higher value;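 active means z-score above 3 at 5 µM with at least 500 cells counted in the well; inconclusive means wells under 500 cells, flagged as cytotoxic or low count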
HSV augment: increases HSV replication in cells | HSV replication augmentation in cells, fold increase | maximum fold increase | 220,000 tested, 0.005% active | AID 1956; in the data active means maximum fold increase above about 1.5; inconclusive means no clear call, values can overlap the other calls; tested in PC3 cells
Autophagy HCS: autophagy modulation, high-content screen | MEF GFP-LC3 puncta imaging; test concentration mostly 10 µM | calls only at 10 µM (by protocol) | 190,000 tested, 0.98% active | AID 463193;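 active means percentage of spot-positive cells more than 3 SD above its plate mean, without a fluorescence outlier flag or 80% toxicity; inconclusive means no clear call, values can overlap the other calls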;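 further: spot-positive cell cutoff set from DMSO-treated cells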
MT stabilize HCS: microtubule stabilizers in HeLa cells | HeLa tubulin immunostaining HCS, 24 h; share of cells brighter than vehicle mean+2SD | % tubulin-high responders, % at 10 µM | 200,000 tested, 0.83% active;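 active means plate Z-score above 3 for both tubulin-high and condensed-nucleus cell shares, with cell loss under 80%, at 10 µM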;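 further: anti alpha tubulin signal scored within the nucleus-defined area of each cell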
Furin inhibitor: blocks human furin protease activity | 220,000 tested, 0.061% active | AID 463115 | inhibition, % at 20 µM or 30 µM | P09958 | purified furin, fluorogenic substrate cleavage; in the data active means inhibition above about 25%
Target sequence (P09958 108-714 limits assumed): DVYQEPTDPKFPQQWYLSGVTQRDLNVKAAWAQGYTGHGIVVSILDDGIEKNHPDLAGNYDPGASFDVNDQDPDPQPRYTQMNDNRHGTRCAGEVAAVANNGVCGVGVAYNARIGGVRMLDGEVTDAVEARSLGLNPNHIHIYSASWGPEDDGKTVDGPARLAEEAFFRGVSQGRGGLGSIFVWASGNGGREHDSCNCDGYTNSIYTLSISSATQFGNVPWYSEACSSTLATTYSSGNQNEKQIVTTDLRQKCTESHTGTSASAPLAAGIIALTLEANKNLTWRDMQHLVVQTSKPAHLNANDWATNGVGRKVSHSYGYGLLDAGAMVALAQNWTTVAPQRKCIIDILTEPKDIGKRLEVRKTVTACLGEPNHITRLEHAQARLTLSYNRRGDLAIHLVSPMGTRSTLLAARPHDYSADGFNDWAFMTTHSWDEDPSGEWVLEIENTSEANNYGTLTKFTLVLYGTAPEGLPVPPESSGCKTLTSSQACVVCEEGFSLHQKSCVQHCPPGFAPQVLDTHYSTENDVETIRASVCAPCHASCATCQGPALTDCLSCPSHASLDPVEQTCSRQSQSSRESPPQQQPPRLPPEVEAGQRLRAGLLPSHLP
The depositor's hits bear a star; i = inactive; ? = inconclusive; . = no result given; + = active, no number.

SMILES | bCat nuc transl | Insulin prom up | HSV augment | Autophagy HCS | MT stabilize HCS | Furin inhibitor
Cn1cc([N+](=O)[O-])c(C(=O)Nc2ccc(-c3nc4ccccc4o3)cc2)n1 | 2.1 | 0.4 | i | . | . | -22.0
Cc1ccc(-c2cc(N)n(-c3ccccc3)n2)cc1 | -1.6 | 5.28* | i | i | 2.2 | -20.1
Cc1cccc(Cn2c(=O)c3c(nc4n3CCCN4Cc3ccccc3)n(C)c2=O)c1 | . | -0.85 | i | i | 2.0 | -11.0
Cc1cc(NNC(=O)c2cccc(C(F)(F)F)c2)nc2c1c(C)nn2C | -0.1 | -1.02 | i | . | . | -11.4
Nc1nnc(-c2ccc(Cl)c([N+](=O)[O-])c2)s1 | -1.5 | 0.04 | i | i | 4.4 | -2.4
COc1cc(-c2cc(C(=O)N3CCN(c4ccccn4)CC3)c3ccccc3n2)cc(OC)c1OC | . | . | i | i | 3.7 | 0.0
COc1ccc(N=CC2=C(O)CC(C)(C)CC2=O)cc1 | 0.6 | 0.08 | i | i | 6.4 | 34.3*
CCN(CC)c1ccc(CNc2nc3ccccc3n2C(C)C)cc1 | 0.6 | 0.1 | i | . | . | -21.5
Cn1c(=O)c2ncn(CC(=O)N=Nc3c(O)[nH]c4ccccc34)c2n(C)c1=O | 3.8 | -0.64 | i | i | 4.0 | -15.0
COc1cccc(-c2cc(=O)c3cc(NC(=O)c4ccc(N(C)C)cc4)ccc3[nH]2)c1 | 87.8* | 0.57 | i | i | 4.3 | -6.3
COc1ccccc1C1CCN(C(=O)c2ccco2)CC1 | 4.2 | -0.06 | i | . | . | -16.0
O=C(Nc1ccccc1)N1CCCC(CNS(=O)(=O)Cc2ccccc2)C1 (centres undefined) | 2.4 | 0.15 | i | i | 0.8 | -12.5
COC(=O)c1ccc(N=NN2CCCCC2)cc1 | 0.3 | 0.41 | i | i | 2.3 | -18.5
Cc1cc(C)cc(C(=O)NC(=S)Nc2ccc(Cc3ccncc3)cc2)c1 | -1.8 | . | i | i | 12.0* | -29.5
COc1cccc(NC(=O)Cn2c(=O)n(-c3ccccc3)c(=O)c3sccc32)c1 | 2.2 | 0.17 | i | i | 2.1 | -6.9
COc1cc(C2C(C#N)=C(N)N(Nc3ccccc3)C3=C2C(=O)CC(C)(C)C3)ccc1OCc1ccccc1 (centres undefined) | 5.6 | -0.35 | i | i | 2.9 | -10.0
COc1ccc(Cn2c(C3CC3)nc3ccc(NC(=O)c4ccco4)cc3c2=O)cc1 | -0.8 | . | i | i | 13.2* | -17.6
COc1ccc(N2CCN(C(=O)CCCCCn3c(=O)[nH]c4ccsc4c3=O)CC2)cc1 | -2.0 | -0.15 | i | i | 5.3 | -9.9
Cc1cc2ncn(S(=O)(=O)N3CCOCC3)c2cc1C | -1.5 | 0.97 | i | i | 1.6 | 26.5*
CCOc1ccc(S(=O)(=O)Nc2cccc(N(C)S(C)(=O)=O)c2)cc1 | -3.0 | ? | i | i | 1.9 | -18.7
COc1ccc(/C=N/NC(=O)c2csc(-n3nc(C)cc3C(F)(F)F)n2)cc1 | 107.8* | -0.48 | i | i | 29.7* | -1.7
CN1CCN(c2ccc(NC(=O)c3cccc(OCc4ccccc4)c3)cc2)CC1 | -0.7 | -0.38 | . | + | 2.9 | -16.4
COCc1cc(=O)[nH]c(Nc2nc3ccc(C)cc3o2)n1 | 0.9 | -0.34 | i | + | 3.8 | -15.4
Cc1ccc(-c2nn3c(C)nnc3c3ccccc23)cc1S(=O)(=O)N1CCN(CCO)CC1 | -1.0 | -0.92 | i | + | 2.4 | -25.4
O=c1oc2ccccc2cc1-c1nc2c(s1)CCc1ccccc1-2 | . | 1.17 | i | + | 2.6 | -14.5
SMILES | bCat nuc transl | Insulin prom up | HSV augment | Autophagy HCS | MT stabilize HCS | Furin inhibitor
O=C(O)c1ccc(COc2ccc3c4c(c(=O)oc3c2)CCC4)o1 | -1.6 | 1.71 | i | i | 5.0 | -15.0
Cc1ccc(CN(CC(=O)N/N=C/c2ccco2)S(=O)(=O)c2ccc(C)cc2)cc1 | -1.2 | -0.5 | i | i | 1.3 | -4.3
c1cc(CNc2ccc3c(c2)OCO3)ccn1 | 1.9 | . | i | i | 2.7 | -18.6
CSCCOC(=O)c1[nH]c2c(c1C)C(=O)CC(c1ccco1)C2 (centres undefined) | 92.4* | -0.45 | i | i | 7.9 | -25.1
Cc1ccc(N/C=C/C(=O)c2sc(-c3ccccc3)nc2C)cc1 | 0.8 | -0.14 | i | i | 51.2* | -14.9
C=CCn1c(C)cc(C(=O)CN2NS(=O)(=O)c3ccccc3C2=O)c1C | 2.1 | -2.7 | i | i | 8.6* | -18.0
Cc1ccc(C2c3c(oc4ccccc4c3=O)C(=O)N2c2nnc(C)s2)o1 (centres undefined) | . | . | . | i | 1.6 | -22.5
COc1ccc(CC(=O)N2N=C(c3ccncc3)CC2(O)C(F)(F)F)cc1 (centres undefined) | 12.0 | 0.01 | i | i | 14.9* | -25.5
Cc1cc(C)c2cc(C#N)c(SCC(=O)Nc3ccc4c(c3)OCO4)nc2c1 | -0.2 | 0.17 | ? | . | . | -22.4
Cc1cccc(C(=O)NC(=S)Nc2ccc(Cc3ccncc3)cc2)c1 | -3.9 | -0.13 | i | i | 3.0 | -19.9
COc1cc(/C=C/C(=O)OCC(=O)NC(=O)NC(C)C)ccc1O | -1.2 | 0.22 | i | . | . | 27.2*
COc1ccc(CN2C=C3C(=O)C(C)(OC(=O)C4CCCC4)C(=O)C=C3C=C2c2ccsc2)cc1 (centres undefined) | 50.1* | 0.31 | i | . | . | -13.5
CCCNC(=O)c1cccc(COCC(F)(F)C(F)F)c1 | -1.3 | 0.85 | i | i | 3.1 | -13.9
Cc1noc(C)c1S(=O)(=O)N1CCC(C(=O)N2CCN(C3CCCC3)CC2)CC1 | -0.1 | 3.05* | . | i | 4.0 | -17.0
CC(C)CCNC1=CC(=O)CC(c2ccccc2)C1 (centres undefined) | . | 1.3 | i | i | 13.2* | -10.8
CCN(CC)S(=O)(=O)c1ccc(C(=O)/C=C/c2ccc(-c3ccc([N+](=O)[O-])cc3)o2)cc1 | 0.9 | 1.21 | i | . | . | -4.8
O=C(C1=C(c2ccccc2)C(=O)c2ccccc2C1=O)c1ccccc1 | -0.3 | ? | i | + | 4.7 | -32.7
Cc1nn(-c2ccc(F)cc2)c(C)c1CN1CCN(CCc2ccccc2)C(CCO)C1 (centres undefined) | 0.3 | -0.79 | i | i | 4.8 | -18.3
O=C(c1cccc2cccc(O)c12)N1CCCCC1 | 3.3 | -0.1 | i | + | 1.8 | -26.5
O=C(CN1C(=O)c2ccccc2C1=O)Nc1sc2c(c1C(=O)NCc1ccco1)CCCC2 | 1.3 | 0.54 | i | i | 2.7 | 28.5*
CCn1cc(C(=O)NCCN(C)CCc2ccccc2)c(=O)c2cc(S(=O)(=O)N(C)C)ccc21 | -2.0 | 3.87* | i | i | 1.6 | 19.5
Cc1cccc(NC2=Nc3ccccc3N3C2=Nc2c(c(C)nn2-c2ccccc2)C3c2ccc(O)c(O)c2)c1 (centres undefined) | 2.8 | -0.18 | i | i | 3.5 | -6.2
C=CCn1cnc2c(c1=O)c1nc3ccccc3nc1n2/N=C/c1cccc(OC)c1OC | -6.3 | -1.32 | . | . | . | .
